Experimental data from ChEMBL document CHEMBL3992547, “Antimicrobial activity of rhodanine-3-acetic acid derivatives” (Bioorg Med Chem, 2017).
In brackets after ≈: the same amount, converted by molar mass. Activity calls are given as the source filed them. The rule behind the calls is not given here.

How the values were obtained:
[1] = system: Mycobacterium tuberculosis; assay: Antimycobacterial activity against Mycobacterium tuberculosis H37Rv 331/88 measured after 14 days by micromethod; type: functional; details: H37Rv 331/88, 336 h
[2] = system: Mycobacterium tuberculosis; assay: Antimycobacterial activity against Mycobacterium tuberculosis H37Rv 331/88 measured after 21 days by micromethod; type: functional; details: H37Rv 331/88, 504 h
[3] = system: Mycobacterium avium; assay: Antimycobacterial activity against Mycobacterium avium 330/88 measured after 14 days by micromethod; type: functional; details: 330/88, 336 h
[4] = system: Mycobacterium avium; assay: Antimycobacterial activity against Mycobacterium avium 330/88 measured after 21 days by micromethod; type: functional; details: 330/88, 504 h
[5] = system: Mycobacterium kansasii; assay: Antimycobacterial activity against Mycobacterium kansasii isolate 235/80 after 7 days by micromethod; type: functional; details: isolate 235/80, 168 h
[6] = system: Mycobacterium kansasii; assay: Antimycobacterial activity against Mycobacterium kansasii isolate 235/80 after 14 days by micromethod; type: functional; details: isolate 235/80, 336 h
[7] = system: Mycobacterium kansasii; assay: Antimycobacterial activity against Mycobacterium kansasii isolate 235/80 after 21 days by micromethod; type: functional; details: isolate 235/80, 504 h
[8] = system: Mycobacterium kansasii; assay: Antimycobacterial activity against Mycobacterium kansasii isolate 6509/96 after 7 days by micromethod; type: functional; details: isolate 6509/96, 168 h
[9] = system: Mycobacterium kansasii; assay: Antimycobacterial activity against Mycobacterium kansasii isolate 6509/96 after 14 days by micromethod; type: functional; details: isolate 6509/96, 336 h
[10] = system: Mycobacterium kansasii; assay: Antimycobacterial activity against Mycobacterium kansasii isolate 6509/96 after 21 days by micromethod; type: functional; details: isolate 6509/96, 504 h
[11] = Solubility of the compound in Sula's semisynthetic medium up to 1 mM; type: physicochemical
[12] = system: Staphylococcus aureus; assay: Antibacterial activity against Staphylococcus aureus CCM 4516/08 incubated for 24 hrs under dark condition by microdilution broth assay; type: functional; details: CCM 4516/08, 24 h
Summary of the method: (§1)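 Broth microdilution per M07-A07, modified, in Mueller-Hinton broth adjusted to pH 7.4 (±0.2). Inoculum is prepared in sterile water to McFarland 0.5 (1.5 × 10⁸ CFU/mL). Plates are incubated in the dark at 35 °C in humid air. MIC is read after 24 and 48 h as at least 95% growth reduction versus control (IC₉₅).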

[13] = system: Staphylococcus aureus; assay: Antibacterial activity against Staphylococcus aureus CCM 4516/08 incubated for 48 hrs under dark condition by microdilution broth assay; type: functional; details: CCM 4516/08, 48 h; summary of the method: as §1
[14] = system: Staphylococcus aureus; assay: Antibacterial activity against methicillin-resistant Staphylococcus aureus H 5996/08 incubated for 24 hrs under dark condition by microdilution broth assay; type: functional; details: H 5996/08, 24 h
Summary of the method: (§2)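 Microdilution broth method modified per M07-A07, in Mueller-Hinton broth adjusted to pH 7.4 (±0.2). Inoculum made in sterile water to 0.5 McFarland (1.5 × 10⁸ CFU/mL). Plates incubated in the dark at 35 °C in a humid atmosphere, with reads at 24 and 48 h. MIC taken as at least 95% growth reduction (IC₉₅) versus control.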

[15] = system: Staphylococcus aureus; assay: Antibacterial activity against methicillin-resistant Staphylococcus aureus H 5996/08 incubated for 48 hrs under dark condition by microdilution broth assay; type: functional; details: H 5996/08, 48 h; summary of the method: as §2
[16] = system: Staphylococcus epidermidis; assay: Antibacterial activity against Staphylococcus epidermidis H 6966/08 incubated for 24 hrs under dark condition by microdilution broth assay; type: functional; details: H 6966/08, 24 h; summary of the method: as §1
[17] = system: Staphylococcus epidermidis; assay: Antibacterial activity against Staphylococcus epidermidis H 6966/08 incubated for 48 hrs under dark condition by microdilution broth assay; type: functional; details: H 6966/08, 48 h; summary of the method: as §1
[18] = system: Escherichia coli; assay: Antibacterial activity against Escherichia coli CCM 4517 incubated for 24 hrs under dark condition by microdilution broth assay; type: functional; details: CCM 4517, 24 h; summary of the method: as §1
[19] = system: Escherichia coli; assay: Antibacterial activity against Escherichia coli CCM 4517 incubated for 48 hrs under dark condition by microdilution broth assay; type: functional; details: CCM 4517, 48 h; summary of the method: as §1
[20] = system: Klebsiella pneumoniae; assay: Antibacterial activity against Klebsiella pneumoniae D 11750/08 up to 500 uM incubated for 24 to 48 hrs under dark condition by microdilution broth assay; type: functional; summary of the method: as §1
[21] = system: Klebsiella pneumoniae; assay: Antibacterial activity against ESBL positive Klebsiella pneumoniae J 14368/08 up to 500 uM incubated for 24 to 48 hrs under dark condition by microdilution broth assay; type: functional; summary of the method: as §1
[22] = system: Pseudomonas aeruginosa; assay: Antibacterial activity against Pseudomonas aeruginosa CCM 1961 up to 500 uM incubated for 24 to 48 hrs under dark condition by microdilution broth assay; type: functional; summary of the method: as §1
[23] = system: Candida albicans; assay: Antifungal activity against Candida albicans ATCC 44859 after 24 hrs by microdilution broth assay; type: functional; details: ATCC 44859, 24 h
Summary of the method: (§3)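 Broth microdilution per CLSI M27-A3 and M38-A2 in RPMI 1640 with glutamine, buffered to pH 7.0 with MOPS. Compounds are diluted in DMSO. Final inoculum is 5 × 10³ CFU/mL for yeasts and 0.5–5 × 10⁴ CFU/mL for moulds. Plates are incubated in the dark at 35 °C in humid air and read visually and/or at 540 nm after 24 and 48 h. MIC is ≥80% growth reduction (IC₈₀) for yeasts and ≥50% (IC₅₀) for filamentous fungi.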

[24] = system: Candida albicans; assay: Antifungal activity against Candida albicans ATCC 44859 after 48 hrs by microdilution broth assay; type: functional; details: ATCC 44859, 48 h; summary of the method: as §3
[25] = system: Candida tropicalis; assay: Antifungal activity against Candida tropicalis 156 after 24 hrs by microdilution broth assay; type: functional; details: Candida tropicalis, 156, 24 h; summary of the method: as §3
[26] = system: Candida tropicalis; assay: Antifungal activity against Candida tropicalis 156 after 48 hrs by microdilution broth assay; type: functional; details: Candida tropicalis, 156, 48 h; summary of the method: as §3
[27] = system: Nakaseomyces glabratus; assay: Antifungal activity against Candida glabrata 20/I after 24 hrs by microdilution broth assay; type: functional; summary of the method: as §3
[28] = system: Nakaseomyces glabratus; assay: Antifungal activity against Candida glabrata 20/I after 48 hrs by microdilution broth assay; type: functional; summary of the method: as §3
[29] = system: Trichosporon asahii; assay: Antifungal activity against Trichosporon asahii 1188 after 24 hrs by microdilution broth assay; type: functional; details: Trichosporon asahii, 1188, 24 h; summary of the method: as §3
[30] = system: Trichosporon asahii; assay: Antifungal activity against Trichosporon asahii 1188 after 48 hrs by microdilution broth assay; type: functional; details: Trichosporon asahii, 1188, 48 h; summary of the method: as §3
[31] = system: Aspergillus fumigatus; assay: Antifungal activity against Aspergillus fumigatus 231 after 24 hrs by microdilution broth assay; type: functional; details: Aspergillus fumigatus, 231, 24 h; summary of the method: as §3
[32] = system: Aspergillus fumigatus; assay: Antifungal activity against Aspergillus fumigatus 231 after 48 hrs by microdilution broth assay; type: functional; details: Aspergillus fumigatus, 231, 48 h; summary of the method: as §3
[33] = system: Trichophyton mentagrophytes; assay: Antifungal activity against Trichophyton mentagrophytes 445 after 72 hrs by microdilution broth assay; type: functional; details: Trichophyton mentagrophytes, 445, 72 h
Summary of the method: (§4)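 Broth microdilution per CLSI M38-A2 in RPMI 1640 with glutamine, buffered to pH 7.0 with MOPS, with DMSO as diluent. Final inoculum is 0.5–5 × 10⁴ CFU/mL. Plates are incubated in the dark at 35 °C in humid air and read visually and/or at 540 nm after 72 and 120 h. MIC is at least 50% growth reduction versus control.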

[34] = system: Trichophyton mentagrophytes; assay: Antifungal activity against Trichophyton mentagrophytes 445 after 120 hrs by microdilution broth assay; type: functional; details: Trichophyton mentagrophytes, 445, 120 h; summary of the method: as §4
[35] = system: Pichia kudriavzevii; assay: Antifungal activity against Candida krusei E28 after 24 to 48 hrs hrs by microdilution broth assay; type: functional; summary of the method: as §3
[36] = system: Lichtheimia corymbifera; assay: Antifungal activity against Absidia corymbifera 272 after 24 to 48 hrs hrs by microdilution broth assay; type: functional; summary of the method: as §3
[37] = system: Enterococcus; assay: Antibacterial activity against Enterococcus sp. J 14365/08 incubated for 24 hrs under dark condition by microdilution broth assay; details: J 14365/08, 24 h
[38] = system: Enterococcus; assay: Antibacterial activity against Enterococcus sp. J 14365/08 incubated for 48 hrs under dark condition by microdilution broth assay; details: J 14365/08, 48 h

SMILES	MIC [1]	MIC [2]	MIC [3]	MIC [4]	MIC [5]	MIC [6]	MIC [7]	MIC [8]	MIC [9]	MIC [10]	solubility [11]	MIC95 [12]	MIC95 [13]	MIC95 [14]	MIC95 [15]	MIC95 [16]	MIC95 [17]	MIC95 [18]	MIC95 [19]	Activity [20]	other results
O=C(O)CN1C(=O)/C(=C/c2ccccc2O)SC1=S	32 µM (≈ 9.45 µg/mL)	32 µM (≈ 9.45 µg/mL)	125 µM (≈ 36.9 µg/mL)	125 µM (≈ 36.9 µg/mL)	32 µM (≈ 9.45 µg/mL)	62.5 µM (≈ 18.5 µg/mL)	62.5 µM (≈ 18.5 µg/mL)	32 µM (≈ 9.45 µg/mL)	62.5 µM (≈ 18.5 µg/mL)	62.5 µM (≈ 18.5 µg/mL)	Soluble	62.5 µM (≈ 18.5 µg/mL)	62.5 µM (≈ 18.5 µg/mL)	62.5 µM (≈ 18.5 µg/mL)	62.5 µM (≈ 18.5 µg/mL)	125 µM (≈ 36.9 µg/mL)	125 µM (≈ 36.9 µg/mL)	500 µM (≈ 148 µg/mL)	> 500 µM	inactive	Activity [21]: inactive; Activity [22]: inactive; MIC80 [23]: 500 µM (≈ 148 µg/mL); MIC80 [24]: 500 µM (≈ 148 µg/mL); MIC80 [25]: > 500 µM; MIC80 [26]: > 500 µM; MIC80 [27]: > 500 µM; MIC80 [28]: > 500 µM; MIC80 [29]: > 500 µM; MIC80 [30]: > 500 µM; MIC50 [31]: > 500 µM; MIC50 [32]: > 500 µM; MIC50 [33]: 250 µM (≈ 73.8 µg/mL); MIC50 [34]: 250 µM (≈ 73.8 µg/mL); Activity [35]: inactive; Activity [36]: inactive; MIC95 [37]: 125 µM (≈ 36.9 µg/mL); MIC95 [38]: 125 µM (≈ 36.9 µg/mL)
O=C(CN1C(=O)CSC1=S)Oc1ccc([N+](=O)[O-])cc1	500 µM (≈ 156 µg/mL)	500 µM (≈ 156 µg/mL)	1000 µM (≈ 312 µg/mL)	1000 µM (≈ 312 µg/mL)	500 µM (≈ 156 µg/mL)	500 µM (≈ 156 µg/mL)	1000 µM (≈ 312 µg/mL)	500 µM (≈ 156 µg/mL)	500 µM (≈ 156 µg/mL)	500 µM (≈ 156 µg/mL)	Soluble	250 µM (≈ 78.1 µg/mL)	500 µM (≈ 156 µg/mL)	500 µM (≈ 156 µg/mL)	500 µM (≈ 156 µg/mL)	500 µM (≈ 156 µg/mL)	500 µM (≈ 156 µg/mL)	> 500 µM	> 500 µM	inactive	Activity [21]: inactive; Activity [22]: inactive; MIC80 [23]: > 500 µM; MIC80 [24]: > 500 µM; MIC80 [25]: > 500 µM; MIC80 [26]: > 500 µM; MIC80 [27]: > 500 µM; MIC80 [28]: > 500 µM; MIC80 [29]: > 500 µM; MIC80 [30]: > 500 µM; MIC50 [31]: 500 µM (≈ 156 µg/mL); MIC50 [32]: > 500 µM; MIC50 [33]: 125 µM (≈ 39 µg/mL); MIC50 [34]: 250 µM (≈ 78.1 µg/mL); Activity [35]: inactive; Activity [36]: inactive; MIC95 [37]: 500 µM (≈ 156 µg/mL); MIC95 [38]: 500 µM (≈ 156 µg/mL)
